Bioassay records: PubChem BioAssay, several laboratories
GRIN3A LBD mod = binders of NR3A ligand-binding domain, primary screen, biophysical, differential scanning fluorimetry, uHTS; Glutamate receptor ionotropic, NMDA 3A (GRIN3A) ligand-binding domain; NR3A LBD differential scanning fluorimetry, Tm shift; 0% = protein alone, 100% = glycine-bound protein; Tm shift relative to glycine control, % at 25 µM; 340,000 compounds, 2.5% hits; AID 1259313, 2017;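 active = melting temperature shift of at least 10% of the positive control shift, at one fixed dose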
PAFAH1B2 inh = PAFAH1B2 enzyme inhibitors, primary screen, biochemical, fluorescence polarization, human | Platelet-activating factor acetylhydrolase IB subunit alpha2 (Homo sapiens), P68402 | recombinant PAFAH1B2, FP-rhodamine activity probe | inhibition, % at 3.39 µM | 340,000 compounds, 1.2% hits | AID 492953, 2010;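 active = inhibition above the mean of all tested compounds plus 3 SD, cut at about 24% in these data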;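 also: 0% = enzyme with DMSO and 100% = wells lacking PAFAH1B2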
PAFAH2 inh = PAFAH2 enzyme inhibitors, primary screen, biochemical, fluorescence polarization, human; recombinant PAFAH2, FP-rhodamine activity probe; inhibition, % at 3.39 µM; AID 492956, 2010; 340,000 compounds, 0.99% hits;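 active = inhibition above the mean over all tested compounds plus 3 SD, cut at about 30% in these data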;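 also: inhibitors block probe labeling of enzyme so polarization drops; 0% = enzyme with DMSO and 100% = wells lacking PAFAH2 protein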
PAFAH1B3 FP inh = PAFAH1B3 enzyme inhibitors, primary screen, biochemical, fluorescence polarization, human | Platelet-activating factor acetylhydrolase IB subunit alpha1 (Homo sapiens), Q15102 | recombinant PAFAH1B3, FP-rhodamine probe | inhibition, % at 3.39 µM | 340,000 compounds, 0.28% hits;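 active = inhibition above the screen-wide average of all tested compounds plus 3 SD, cut at about 25% in these data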;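 also: 0% = enzyme with DMSO only and 100% = wells lacking PAFAH1B3 protein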
pPAFAH inh = pPAFAH enzyme inhibitors, primary screen, biochemical, fluorescence polarization, human; Platelet-activating factor acetylhydrolase (Homo sapiens), Q13093; recombinant pPAFAH, FP-rhodamine probe fluorescence polarization; inhibition, % at 3.39 µM; 330,000 compounds, 1.5% hits; AID 463082, 2010;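 active = inhibition above the mean inhibition across the screen plus 3 SD, cut at about 25% in these data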;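 also: inhibitors block binding of the rhodamine activity-based probe so polarization drops; 0% = enzyme with DMSO and 100% = wells lacking pPAFAH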
UCH37 inh = inhibitors of human UCH37 deubiquitinase, primary screen, biochemical, Ub-AMC cleavage, fluorescence; purified proteasome/UCH37; 330,000 compounds, 0.33% hits; inhibition, % (concentration not given with the values); Ubiquitin carboxyl-terminal hydrolase isozyme L5 (Homo sapiens), Q9Y5K5;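 active = mean inhibition over replicate wells above about 20%, limit read from the data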;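 also: 0% = compound-free wells with enzyme and 100% = wells lacking proteasome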
Target sequence (Q9Y5K5 whole entry, looked up): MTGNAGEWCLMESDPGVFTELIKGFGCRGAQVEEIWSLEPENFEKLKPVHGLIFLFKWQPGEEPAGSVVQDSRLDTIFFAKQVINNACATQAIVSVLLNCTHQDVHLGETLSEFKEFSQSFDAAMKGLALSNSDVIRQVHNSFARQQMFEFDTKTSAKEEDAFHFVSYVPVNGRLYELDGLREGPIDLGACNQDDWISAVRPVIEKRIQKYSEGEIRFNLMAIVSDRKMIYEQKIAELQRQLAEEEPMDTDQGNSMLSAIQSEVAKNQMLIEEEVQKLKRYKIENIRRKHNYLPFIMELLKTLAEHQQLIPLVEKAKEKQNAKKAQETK
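Material: human UCH37 enzyme supplied as purified proteasome complex / Amount: 0.15 nM proteasome as dispensed / Buffer or medium: pH 7.4 Tris-HCl (50 mM) with ovalbumin, ATP-MgCl2, DTT / Times: preincubation 30 min, reaction 25 min, room temperature / Technique: AMC fluorescence from Ub-AMC cleavage, excitation 355 nm, emission 460 nm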
PAFAH2 FP conf = PAFAH2 enzyme inhibitors, confirmation, biochemical, fluorescence polarization, human | shares compounds with PAFAH2 inh | recombinant PAFAH2, FP-rhodamine activity probe | inhibition, % at 3.39 µM | 2,300 compounds, 65% hits;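 active = mean inhibition over three repeats above a set limit taken from the earlier primary screen, cut at about 30% in these data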;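 also: inhibitor blocks binding of rhodamine activity probe so polarization falls; 0% = enzyme with DMSO and 100% = wells lacking PAFAH2 protein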
PAFAH1B3 confirm = PAFAH1B3 enzyme inhibitors, confirmation, biochemical, fluorescence polarization, human; recombinant PAFAH1B3, FP-Rh activity-based probe; shares compounds with PAFAH1B3 FP inh; AID 493032, 2011; 390 compounds, 30% hits; inhibition, % at 3.39 µM;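 active = average inhibition over triplicate runs above the hit cutoff set in the earlier primary screen, cut at about 25% in these data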;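 also: 0% = enzyme with DMSO and 100% = wells lacking PAFAH1B3 protein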
UCH37 reconfirm = retest of human UCH37 deubiquitinase inhibitors, confirmation, biochemical, Ub-AMC cleavage rate, fluorescence; inhibition, % at 20 µM; shares compounds with UCH37 inh; Proteasome-bound UCH37; 480 compounds, 27% hits;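 active = average inhibition over replicates above about 50%, so the earlier screening hit is confirmed, limit read from the data; inactive = the rest, counted as false positives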;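 also: based on cleavage rate fitted by regression over a 30 min kinetic read; 0% = proteasome plus Ub-AMC and 100% = Ub-AMC without proteasome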
An asterisk follows results filed as active. Only some compounds are listed: those with a hit (about 4.8% of all), similar ones and a draw of the others.

Screening CCCCCCCCCCCCCCCC(=O)NCCc1c[nH]c2ccccc12 returned GRIN3A LBD mod 0, PAFAH1B2 inh -3, PAFAH2 inh 0, PAFAH1B3 FP inh 8, pPAFAH inh -3 and UCH37 inh -1.
`CCN(CC)S(=O)(=O)c1cccc(NC(=O)COC(=O)C2COc3ccccc3O2)c1` (centres undefined) gave GRIN3A LBD mod -1, PAFAH1B2 inh 4, PAFAH2 inh 2, PAFAH1B3 FP inh 0, pPAFAH inh 10 and UCH37 inh 3.
Screening COc1cc([N+](=O)[O-])ccc1-c1ccc(/C=C2\C(=O)ON=C2c2ccccc2)o1 returned GRIN3A LBD mod 0, PAFAH1B2 inh 8, PAFAH2 inh 30*, PAFAH1B3 FP inh 6, UCH37 inh 34*, PAFAH2 FP conf 18 and UCH37 reconfirm 18.
For O=C(O)c1cc(-c2ccc(/C=C3/SC(=S)N(Cc4ccccc4)C3=O)o2)ccc1Cl the results were GRIN3A LBD mod 2, PAFAH1B2 inh 3, PAFAH2 inh 34*, PAFAH1B3 FP inh 3, UCH37 inh 45*, PAFAH2 FP conf 26 and UCH37 reconfirm 60*.
For COc1ccc2c3c(cccc13)N(C)N=C2C the results were GRIN3A LBD mod -2, PAFAH1B2 inh 13, PAFAH2 inh 16, PAFAH1B3 FP inh 27*, pPAFAH inh 23, UCH37 inh -13 and PAFAH1B3 confirm 25.
Screening COc1ccc(S(=O)(=O)N2CCOCC2)cc1NC(=O)COC(=O)c1ccc([N+](=O)[O-])s1 returned GRIN3A LBD mod 0, PAFAH1B2 inh 15, PAFAH2 inh 40*, PAFAH1B3 FP inh 24, pPAFAH inh 11, UCH37 inh 62*, PAFAH2 FP conf 40* and UCH37 reconfirm 7.
Screening CC(C)Cn1c(N)c(C(=O)NCC2CCCO2)c2nc3ccccc3nc21 (centres undefined) returned GRIN3A LBD mod -9, PAFAH1B2 inh 8, PAFAH2 inh 12, PAFAH1B3 FP inh 32*, pPAFAH inh 13, UCH37 inh -344 and PAFAH1B3 confirm 14.
`COc1ccc(C=NNC(=S)Nc2cccc(C(=O)O)c2)cc1OC` gave UCH37 inh 15.
For Cc1ccc(NC(=O)CCC(=O)NN=Cc2cccs2)cc1 the results were UCH37 inh 4.
`COc1ccc2c(c1)CC=C1C2CCC2(C)C(=O)C(=NO)CC12` (centres undefined) gave GRIN3A LBD mod 4, PAFAH1B2 inh 19, PAFAH2 inh 15, PAFAH1B3 FP inh 33*, UCH37 inh 2 and PAFAH1B3 confirm 29*.
For O=C1NC(=S)S/C1=C\C=C\c1ccc([N+](=O)[O-])o1 the results were GRIN3A LBD mod 4, PAFAH1B2 inh 9, PAFAH2 inh 43*, PAFAH1B3 FP inh 17, UCH37 inh 28*, PAFAH2 FP conf 27 and UCH37 reconfirm 32.
`COc1ccccc1CNC(=O)C1CCC(=O)N(CCCN2CCCC2=O)C1` (centres undefined) gave GRIN3A LBD mod 3, PAFAH1B2 inh 0, PAFAH2 inh 5, PAFAH1B3 FP inh 8, pPAFAH inh 7 and UCH37 inh 0.
